Columns and labels:
Entamoeba histolytica = assay: Antiamoebic activity against Entamoeba histolytica HM-1:IMSS after 72 hrs by microdilution method
[1] = Octanol-water partition coefficient, log P of the compound; assay type: physicochemical
HepG2 = assay: Cytotoxicity against human HepG2 cells after 48 hrs by MTT assay; assay type: cell-based; details: for IC50: Homo sapiens, HepG2, 48 h; for inhibition (INH): human, hepg2, 48 h
In short: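 HepG2 cells grown in DMEM with 10% heat-inactivated FBS and antibiotics at 37 °C, 5% CO2. Cells seeded at 1.2 × 10^4/well and grown 48 h, then exposed 48 h to 3.13–100 µM compound (DMSO stock diluted in medium). MTT (5 mg/mL) added for 4 h, formazan dissolved in DMSO, A570 read against 655 nm reference. Viability expressed relative to untreated cells; triplicate, repeated thrice.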

Row | Structure (SMILES) | IC50 (Entamoeba histolytica) | logP [1] | IC50 (HepG2) | inhibition (INH) (HepG2)
1 | CC(C)CN1C(=O)/C(=C/c2ccc(O)cc2)S/C1=N\c1ccccc1 | 2450 nM | 5.08 | – | –
2 | COc1ccc(/C=C2\S/C(=N\c3ccccc3)N(CC(C)C)C2=O)cc1 | 2720 nM | 5.22 | – | –
3 | Cc1ccc(/C=C2\S/C(=N\c3ccccc3)N(CC(C)C)C2=O)cc1 | 3210 nM | 5.89 | – | –
4 | CC(C)CN1C(=O)/C(=C/c2ccccc2O)S/C1=N\c1ccccc1 | 2040 nM | 5.08 | – | –
5 | CC(C)CN1C(=O)/C(=C/c2ccc3c(c2)OCO3)S/C1=N\c1ccccc1 | 16700 nM | 5 | – | –
6 | CC(C)CN1C(=O)/C(=C/c2cccc(Cl)c2)S/C1=N\c1ccccc1 | 660 nM | 5.98 | 88100 nM | Dose-dependent effect
7 | COc1ccc(OC)c(/C=C2\S/C(=N\c3ccccc3)N(CC(C)C)C2=O)c1 | 1950 nM | 5.06 | – | –
8 | CCc1ccc(/C=C2\S/C(=N\c3ccccc3)N(CC(C)C)C2=O)cc1 | 960 nM | 6.34 | 84700 nM | Dose-dependent effect
9 | CC(C)CN1C(=O)/C(=C/c2ccc(Cl)cc2)S/C1=N\c1ccccc1 | 1920 nM | 5.98 | – | –
10 | CC(C)CN1C(=O)/C(=C/c2ccccc2C(F)(F)F)S/C1=N\c1ccccc1 | 3710 nM | 6.26 | – | –
11 | Cc1ncc([N+](=O)[O-])n1CCO [METRONIDAZOLE] | 1640 nM | – | > 100000 nM | Dose-dependent effect

Compounds with a lower IC50 (Entamoeba histolytica), results first:

Row | IC50 (Entamoeba histolytica) | logP [1] | Structure (SMILES) | IC50 (HepG2) | inhibition (INH) (HepG2)
12 | 440 nM | 5.06 | COc1ccc(/C=C2\S/C(=N\c3ccccc3)N(CC(C)C)C2=O)cc1OC | > 100000 nM | Dose-dependent effect
13 | 600 nM | 4.4 | CC(C)CN1C(=O)/C(=C/c2ccccn2)S/C1=N\c1ccccc1 | > 100000 nM | Dose-dependent effect
14 | 110 nM | 5.81 | Cc1ccsc1/C=C1\S/C(=N\c2ccccc2)N(CC(C)C)C1=O | 89200 nM | Dose-dependent effect
15 | 640 nM | 4.92 | COc1cc(/C=C2\S/C(=N\c3ccccc3)N(CC(C)C)C2=O)ccc1O | 89500 nM | Dose-dependent effect
16 | 172 nM | 5.49 | CC(C)CN1C(=O)/C(=C/c2ccc(N(C)C)cc2)S/C1=N\c1ccccc1 | > 100000 nM | Dose-dependent effect
17 | 138 nM | 5.32 | CC(C)CN1C(=O)/C(=C/c2ccc([N+](=O)[O-])cc2)S/C1=N\c1ccccc1 | > 100000 nM | Dose-dependent effect
